Measured values collected from several papers.
Each line is one published result; the experiments were not run side by side.
Target: RAC-alpha serine/threonine-protein kinase (AKT1, Homo sapiens, UniProt P31749)

Oc1ccc(-c2nc(-c3ccncc3)c(-c3ccc(F)cc3)[nH]2)cc1 — remaining signal (cell-free assay; 0.5 µM): 101%
Cc1ccc(C(=O)NCc2ccsc2)cc1C#Cc1cn(C(C)C)c2ncnc(N)c12 — activity vs control (enzyme activity, inhibitor; 1 µM): 94%
FC(F)(F)Oc1cccc(-c2cnc3ccc(-c4ccncc4)nn23)c1 — activity vs control (enzyme activity, inhibitor, radiometric; 5 µM): 104%
Oc1cccc(-c2nc(N3CCOCC3)c3oc4ncccc4c3n2)c1 — remaining activity (enzyme activity, inhibitor; 10 µM): 78%
O=C1CCc2cc(Nc3cc(OC4CCOCC4)c([N+](=O)[O-])cc3Cl)ccc2N1 — remaining binding (cell-free assay, competition with immobilised ligand; 1 µM): 98%
Cn1c(=O)n(-c2ccc(C(C)(C)C#N)cc2)c2c3cc(-c4cnc5ccccc5c4)ccc3ncc21 — remaining activity (enzyme activity, inhibitor; 10 µM): 126%
CCN(CC)c1ccc(C2=NNC(=O)CC2C)cc1[N+](=O)[O-] (stereo not drawn) — remaining activity (enzyme activity, inhibitor; 10 µM): 81%
CNC(=O)c1cc(Oc2ccc(NC(=O)Nc3ccc(Cl)c(C(F)(F)F)c3)cc2)ccn1 — inhibition (enzyme activity, inhibitor; 10 µM): -3%
COc1cc2ncnc(Nc3ccc(Oc4ccccc4)cc3C)c2cc1OC — inhibition (enzyme activity, inhibitor; 1 µM): 0%
CNC(=O)Nc1ccc2c(c1)[C@@]1(CC2)OC(=O)N(CC(=O)N(Cc2ccc(F)cc2)[C@@H](C)C(F)(F)F)C1=O — remaining binding (cell-free assay, competition with immobilised ligand; 1 µM): 77%
Cn1cnc(Br)c1C1=CN(c2ncnc3[nH]cnc23)CCS1 — inhibition (enzyme activity, inhibitor, radiometric; 2 µM): 84.3%
N#CCCc1ccc2c(c1)-c1[nH]c3ccc([N+](=O)[O-])cc3c1CC(=O)N2 — remaining signal (cell-free assay; 0.5 µM): 111%
CCOc1cc(-c2nncn2C)ccc1Nc1ncc2cc(C)nc(NCC(C)(C)C)c2n1 — inhibition (enzyme activity, inhibitor, FRET; 1 µM): < 15%
CC(C)c1ccc(NC(=O)c2cccs2)c(-c2nc3ccccc3[nH]c2=O)c1 — activity vs control (enzyme activity, inhibitor; 1 µM): 120%
O=S(=O)(NCCNC/C=C/c1ccc(Br)cc1)c1cccc2cnccc12 — remaining signal (cell-free assay; 0.5 µM): 41.6%
CCCOc1ccc([C@H]2[C@H](C(=O)O)[C@@H](c3ccc4c(c3)OCO4)CN2CC(=O)Nc2c(CC)cccc2CC)cc1 — remaining binding (cell-free assay, competition with immobilised ligand; 1 µM): 97%
COc1cc(F)ccc1-c1ncnc(Nc2cccc(C[S@](C)(=N)=O)c2)n1 — activity vs control (enzyme activity, inhibitor; 10 µM): 108%
CC(C)(O)[C@H]1CC[C@H](Nc2ccc3ncc(-c4cccc(C(F)(F)F)c4)n3n2)CC1 — remaining activity (enzyme activity, inhibitor; 1 µM): 93.2%
COc1ccc2c(c1)O[C@@H](c1ccc(OC)c(OC)c1)C[C@H]2NC(=O)C1(c2ccc3c(c2)OC(F)(F)O3)CC1 — remaining binding (cell-free assay, competition with immobilised ligand; 1 µM): 100%
CC(C)(C)c1nc2c(s1)c1nc(N)ncc1c1ccc(NS(=O)(=O)c3c(F)cccc3F)c(F)c12 — remaining activity (enzyme activity, inhibitor, radiometric; 1 µM): 88%
CCCOc1ccc(OC)c(F)c1C(=O)c1ccc(C(=O)N[C@@H]2CNC[C@H]2NC(=O)c2ccc3[nH]ncc3c2)cc1 — remaining activity (enzyme activity, inhibitor; 10 µM): 20%
Cn1cncc1C1=CN(c2ncnc3[nH]cnc23)CCS1 — inhibition (enzyme activity, inhibitor, radiometric; 50 nM): 25.1%
Cc1ccc(Nc2nccc(N(C)c3ccc4c(C)n(C)nc4c3)n2)cc1S(N)(=O)=O — inhibition (enzyme activity, inhibitor; 0.3 µM): -7%
C[C@@H]1CN(c2cc(-c3nn(C)c4ccc(OC5(C)CC5)cc34)ncn2)C[C@H](C)O1 — remaining binding (cell-free assay, competition with immobilised ligand; 1 µM): 100%
CS(=O)(=O)Nc1cccc(-c2csc(NC(=O)CSc3nc4nccnc4c(=O)n3CCc3ccccc3)n2)c1 — inhibition (enzyme activity, inhibitor; 10 µM): 1%
CC(C)(C)C(=O)c1sc(NC2CCCCC2)nc1N — remaining activity (enzyme activity, inhibitor; 10 µM): 90%
COCCOc1nc(-c2ccc(Cl)nc2)nc2c1CN(C(=O)c1ncn3ccccc13)CC2 — remaining binding (cell-free assay, competition with immobilised ligand; 0.1 µM): 82%
CN(C)C1CCN(CC#Cc2nn(C3CCCC3)c3nc(NCc4ccccc4)ncc23)C1 (stereo not drawn) — inhibition (enzyme activity, inhibitor, FRET; 10 µM): 7%
CCCS(=O)(=O)Nc1ccc(F)c(C(=O)c2c[nH]c3ncc(-c4ccc(Cl)cc4)cc23)c1F — inhibition (enzyme activity, inhibitor; 1 µM): < 20%
COc1cc(/C=C/C(=O)CC(=O)/C=C/c2ccc(O)c(OC)c2)ccc1O — activity vs control (enzyme activity, inhibitor; 1 µM): 102%
CNCc1ccccc1-c1csc([C@@H](C)Nc2nc(C)nc3cc(OC)c(OC)cc23)c1 — remaining binding (cell-free assay, competition with immobilised ligand; 1 µM): 100%
C=CC(=O)Nc1cc(Nc2nccc(Nc3cc(Cl)c(F)cc3C(C)(C)O)n2)c(OC)cc1N1CC[C@@H](N(C)C)C1 — inhibition (enzyme activity, inhibitor; 1 µM): -5%
Cc1sc(C(=O)NC2COC2)cc1-n1cc(NC(=O)Nc2c(F)cccc2Cl)cn1 — remaining activity (enzyme activity, inhibitor; 10 µM): 105%
O=C1NC(=O)c2cc(Nc3ccc(F)cc3)c(Nc3ccc(F)cc3)cc21 — remaining signal (cell-free assay; 0.5 µM): 94.8%
CCc1ccccc1C(=O)Nc1n[nH]c2c(C)c(F)c(C3C(C#N)=C(C)N(C)C(C)=C3C#N)cc12 — remaining binding (cell-free assay, competition with immobilised ligand; 1 µM): 75%
COc1cc(Nc2cnc(C#N)c(O[C@H](C)CN(C)C)n2)ncc1-c1cnn(C)c1 — remaining activity (enzyme activity, inhibitor, radiometric; 1 µM): 98%
